What all share (assay type): functional
Experiment [1] is filed under the species Homo sapiens. Nature of the experiment: Mean percent inhibition of aqueous superoxide anion production in isolated human neutrophil assay at 0.1 mM using ethanol as solvent. Summed up:
(§1)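 Human PMNs from one donor's venous blood were isolated on a Percoll gradient (1.080 g/mL, 400g, 20 min, 20 C), erythrocytes removed by hypotonic lysis, and cells washed in PAG buffer (PIPES pH 7.4, 0.003% HSA, 0.1% glucose). Carotenoid phospholipid isomer mix was taken from a 41.2% EtOH stock (0.4% EtOH final). Cells were preincubated 5 min, then PMA-stimulated. The DEPMPO-OOH adduct (10 mM DEPMPO) was read by X-band EPR, and % inhibition set against the no-compound control.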

The species entered for experiment [2] is Homo sapiens. Put plainly: Mean percent inhibition of aqueous superoxide anion production in isolated human neutrophil assay at 0.5 mM using water as solvent. In outline: (§2)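 The carotenoid phospholipid isomer mix was dispersed in deionized water without heat, detergent or additives. Isolated human PMNs (Percoll gradient, hypotonic erythrocyte lysis, washed in PIPES-HSA-glucose buffer, pH 7.4) were preincubated 5 min with the suspension, then PMA-stimulated. Superoxide was spin-trapped with 10 mM DEPMPO and the DEPMPO-OOH signal measured by X-band EPR. Inhibition is expressed relative to the no-compound control signal.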

The species named for experiment [3] is Homo sapiens. Put plainly: Mean percent inhibition of aqueous superoxide anion production in isolated human neutrophil assay at 1 mM using ethanol as solvent. Summed up:
as §1

The species named for experiment [4] is Homo sapiens. Put plainly: Mean percent inhibition of aqueous superoxide anion production in isolated human neutrophil assay at 10 mM using water as solvent. Summed up: as §2
The species named for experiment [5] is Homo sapiens. Put plainly: Mean percent inhibition of aqueous superoxide anion production in isolated human neutrophil assay at 1 mM using water as solvent. Summed up: as §2
For experiment [6], the species on record is Homo sapiens. Nature of the experiment: Mean percent inhibition of aqueous superoxide anion production in isolated human neutrophil assay at 0.5 mM using ethanol as solvent. In outline:
as §1

The species entered for experiment [7] is Homo sapiens. Put plainly: Mean percent inhibition of aqueous superoxide anion production in isolated human neutrophil assay at 3 mM using water as solvent. In outline: as §2
Experiment [8] is filed under the species Homo sapiens. Put plainly: Mean percent inhibition of aqueous superoxide anion production in isolated human neutrophil assay at 0.3 mM using ethanol as solvent. In outline: as §1
The species entered for experiment [9] is Homo sapiens. Nature of the experiment: Mean percent inhibition of aqueous superoxide anion production in isolated human neutrophil assay at 3 mM using ethanol as solvent. In outline: as §1

Take `CC1=C(/C=C/C(C)=C/C=C/C(C)=C/C=C/C=C(C)/C=C/C=C(C)/C=C/C2=C(C)C(=O)C(OC(=O)CCC(=O)[O-])CC2(C)C)C(C)(C)CC(OC(=O)CCC(=O)[O-])C1=O.[Na+].[Na+]` (stereo not given) [DISODIUM SALT DISUCCINATE DIESTER OF ASTAXANTHIN]: in the experiment filed under Homo sapiens [1], the Mean inhibition is 38%.

For `CC1=C(/C=C/C(C)=C/C=C/C(C)=C/C=C/C=C(C)/C=C/C=C(\C)C(=O)OC(CO)COP(=O)([O-])OCC[N+](C)(C)C)C(C)(C)CCC1.CC1=C(/C=C/C(C)=C/C=C/C(C)=C/C=C/C=C(C)/C=C/C=C(\C)C(=O)OCC(CO)OP(=O)([O-])OCC[N+](C)(C)C)C(C)(C)CCC1.CC1=C(/C=C/C(C)=C/C=C/C(C)=C/C=C/C=C(C)/C=C/C=C(\C)C(=O)OCC(O)COP(=O)([O-])OCC[N+](C)(C)C)C(C)(C)CCC1` (stereo not given), the Mean inhibition is on record as 18.2% in the experiment filed under Homo sapiens [2]; 79.3% in the experiment listed under Homo sapiens [3]; 94.3% in the experiment listed under Homo sapiens [4]; 13.3% in the experiment listed under Homo sapiens [1]; 24.6% in the experiment listed under Homo sapiens [5]; 61.7% in the experiment listed under Homo sapiens [6]. Besides, the results for the Mean inhibition in the experiment filed under Homo sapiens [7], in the experiment listed under Homo sapiens [8] and in the experiment listed under Homo sapiens [9] were 51.8%, 31.3% and 98.7%, respectively.

Source of the values: ChEMBL document CHEMBL1149224, “Direct superoxide anion scavenging by a highly water-dispersible carotenoid phospholipid evaluated by electron paramagnetic resonance (EPR) spectroscopy” (2004).
